Reference: article PMC8114154 (Journal of Applied Glycoscience, 2019)

Assays:
AnigAgdA = molecular target: T1, AnigAgdA (Aspergillus niger, UniProt P56526); assay: glucose release, fit of v = Vmax[S]/; format: biochemical; conditions: 20 mM acetate pH 4.0, 40 °C, 60 min; substrate inhibition
T1 sequence (P56526 26-985): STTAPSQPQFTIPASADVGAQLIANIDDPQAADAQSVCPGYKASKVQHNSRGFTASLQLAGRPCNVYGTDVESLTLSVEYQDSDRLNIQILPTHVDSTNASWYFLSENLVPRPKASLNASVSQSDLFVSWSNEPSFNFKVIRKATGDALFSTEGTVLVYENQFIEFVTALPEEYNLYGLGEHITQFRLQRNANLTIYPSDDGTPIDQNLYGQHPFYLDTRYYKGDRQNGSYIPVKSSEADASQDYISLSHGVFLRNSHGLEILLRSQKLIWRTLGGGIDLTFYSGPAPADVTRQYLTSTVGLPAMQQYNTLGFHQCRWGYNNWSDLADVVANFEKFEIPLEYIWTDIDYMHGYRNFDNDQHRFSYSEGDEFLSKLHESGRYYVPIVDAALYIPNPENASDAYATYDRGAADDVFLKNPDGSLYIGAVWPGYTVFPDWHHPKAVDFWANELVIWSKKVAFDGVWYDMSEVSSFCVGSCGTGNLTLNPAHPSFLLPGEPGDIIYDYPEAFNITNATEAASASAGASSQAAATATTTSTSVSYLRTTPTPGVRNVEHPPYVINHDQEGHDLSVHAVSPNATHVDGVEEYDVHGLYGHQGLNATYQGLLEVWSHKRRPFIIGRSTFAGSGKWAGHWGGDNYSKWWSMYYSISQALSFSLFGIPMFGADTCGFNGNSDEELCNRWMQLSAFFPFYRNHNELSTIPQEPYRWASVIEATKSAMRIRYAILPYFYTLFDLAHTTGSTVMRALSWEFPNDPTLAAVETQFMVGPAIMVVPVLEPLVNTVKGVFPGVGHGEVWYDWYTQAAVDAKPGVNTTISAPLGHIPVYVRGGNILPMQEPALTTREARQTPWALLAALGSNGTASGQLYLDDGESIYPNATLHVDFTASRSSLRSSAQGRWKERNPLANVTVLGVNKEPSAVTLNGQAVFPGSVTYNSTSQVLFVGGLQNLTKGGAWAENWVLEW

AsojAgdL = assay: glucose release; format: biochemical, Aspergillus sojae; conditions: 20 mM MES pH 6.0, 40 °C, 60 min
Summary of the method: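 Recombinant enzyme expressed in A. nidulans, purified by His-Trap affinity then Superdex 200 gel filtration. Incubated with substrates at various concentrations for 60 min at 40 °C. Stopped with 10 % oxalic acid and 10 min boiling. Released glucose quantified by glucose assay kit. Km from nonlinear-regression Michaelis–Menten fit of initial velocities over the low-concentration range only.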

[1] = low substrate range only (substrate inhibition)

SMILES | Ki (AnigAgdA) [mM] | Km (AsojAgdL; [1]) [µM] | Km (AsojAgdL) [µM]
OC[C@H]1O[C@H](OC[C@H]2O[C@H](OC[C@H]3O[C@H](OC[C@H]4O[C@H](OC[C@H]5O[C@H](OC[C@H]6OC(O)[C@H](O)[C@@H](O)[C@@H]6O)[C@H](O)[C@@H](O)[C@@H]5O)[C@H](O)[C@@H](O)[C@@H]4O)[C@H](O)[C@@H](O)[C@@H]3O)[C@H](O)[C@@H](O)[C@@H]2O)[C@H](O)[C@@H](O)[C@@H]1O (stereo partly shown) [Isomaltohexaose] |  |  | 1100 ± 200
OC[C@H]1O[C@H](OC[C@H]2O[C@H](OC[C@H]3OC(O)[C@H](O)[C@@H](O)[C@@H]3O)[C@H](O)[C@@H](O)[C@@H]2O)[C@H](O)[C@@H](O)[C@@H]1O (stereo partly shown) [Isomaltotriose] |  |  | 500 ± 100
OC[C@H]1O[C@H](OC[C@H]2OC(O)[C@H](O)[C@@H](O)[C@@H]2O)[C@H](O)[C@@H](O)[C@@H]1O (stereo partly shown) [Isomaltose] |  |  | 2000 ± 300
OC[C@H]1O[C@H](OC[C@H]2O[C@H](OC[C@H]3O[C@H](OC[C@H]4O[C@H](OC[C@H]5OC(O)[C@H](O)[C@@H](O)[C@@H]5O)[C@H](O)[C@@H](O)[C@@H]4O)[C@H](O)[C@@H](O)[C@@H]3O)[C@H](O)[C@@H](O)[C@@H]2O)[C@H](O)[C@@H](O)[C@@H]1O (stereo partly shown) [Isomaltopentaose] |  |  | 900 ± 100
OC[C@H]1O[C@H](OC[C@H]2O[C@H](OC[C@H]3O[C@H](OC[C@H]4OC(O)[C@H](O)[C@@H](O)[C@@H]4O)[C@H](O)[C@@H](O)[C@@H]3O)[C@H](O)[C@@H](O)[C@@H]2O)[C@H](O)[C@@H](O)[C@@H]1O (stereo partly shown) [Isomaltotetraose] |  |  | 2400 ± 800
OC[C@H]1O[C@H](O[C@H]2C(O)O[C@H](CO)[C@@H](O)[C@@H]2O)[C@H](O)[C@@H](O)[C@@H]1O (stereo partly shown) [Kojibiose] |  |  | 2100 ± 300

Other lines, results leading:

Ki (AnigAgdA) [mM] | Km (AsojAgdL; [1]) [µM] | Km (AsojAgdL) [µM] | SMILES
3.8 ± 0.7 | 2000 |  | OC[C@H]1O[C@H](O[C@H]2[C@H](O)[C@@H](O)[C@@H](O[C@H]3[C@H](O)[C@@H](O)C(O)O[C@@H]3CO)O[C@@H]2CO)[C@H](O)[C@@H](O)[C@@H]1O (stereo partly shown) [Maltotriose]
 | 1600 ± 100 |  | OC[C@H]1O[C@H](O[C@H]2[C@H](O)[C@@H](O)[C@@H](O[C@H]3[C@H](O)[C@@H](O)[C@@H](O[C@H]4[C@H](O)[C@@H](O)C(O)O[C@@H]4CO)O[C@@H]3CO)O[C@@H]2CO)[C@H](O)[C@@H](O)[C@@H]1O (stereo partly shown) [Maltotetraose]
30.8 ± 7.0 | 900 ± 100 |  | OC[C@H]1O[C@H](O[C@H]2[C@H](O)[C@@H](O)[C@@H](O[C@H]3[C@H](O)[C@@H](O)[C@@H](O[C@H]4[C@H](O)[C@@H](O)[C@@H](O[C@H]5[C@H](O)[C@@H](O)[C@@H](O[C@H]6[C@H](O)[C@@H](O)C(O)O[C@@H]6CO)O[C@@H]5CO)O[C@@H]4CO)O[C@@H]3CO)O[C@@H]2CO)[C@H](O)[C@@H](O)[C@@H]1O (stereo partly shown) [Maltohexaose]
12.0 ± 3.6 |  | 2200 ± 300 | OC[C@H]1O[C@H](O[C@H]2[C@H](O)[C@@H](O)C(O)O[C@@H]2CO)[C@H](O)[C@@H](O)[C@@H]1O (stereo partly shown) [Maltose]
 |  | 2500 ± 400 | OC[C@H]1O[C@H](O[C@H]2[C@H](O)[C@@H](CO)OC(O)[C@@H]2O)[C@H](O)[C@@H](O)[C@@H]1O (stereo partly shown) [Nigerose]
19.6 ± 2.2 | 900 ± 100 |  | OC[C@H]1O[C@H](O[C@H]2[C@H](O)[C@@H](O)[C@@H](O[C@H]3[C@H](O)[C@@H](O)[C@@H](O[C@H]4[C@H](O)[C@@H](O)[C@@H](O[C@H]5[C@H](O)[C@@H](O)C(O)O[C@@H]5CO)O[C@@H]4CO)O[C@@H]3CO)O[C@@H]2CO)[C@H](O)[C@@H](O)[C@@H]1O (stereo partly shown) [Maltopentaose]
